# pCIP destab: p/CIP-EGFP fusion destabilizers, primary screen, fluorescence, F442A cells; decrease of EGFP signal, % at 10 µM; Q05BA5; 16 h; AID 1984, 2009; 0.01% of 290,000 active;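 active = EGFP signal decrease of at least 30% at 10 µM or well 3 SD below plate mean, unless failing retest; inactive = the rest, including hits failing retest or dose response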
# Target sequence (Q05BA5 1-1403): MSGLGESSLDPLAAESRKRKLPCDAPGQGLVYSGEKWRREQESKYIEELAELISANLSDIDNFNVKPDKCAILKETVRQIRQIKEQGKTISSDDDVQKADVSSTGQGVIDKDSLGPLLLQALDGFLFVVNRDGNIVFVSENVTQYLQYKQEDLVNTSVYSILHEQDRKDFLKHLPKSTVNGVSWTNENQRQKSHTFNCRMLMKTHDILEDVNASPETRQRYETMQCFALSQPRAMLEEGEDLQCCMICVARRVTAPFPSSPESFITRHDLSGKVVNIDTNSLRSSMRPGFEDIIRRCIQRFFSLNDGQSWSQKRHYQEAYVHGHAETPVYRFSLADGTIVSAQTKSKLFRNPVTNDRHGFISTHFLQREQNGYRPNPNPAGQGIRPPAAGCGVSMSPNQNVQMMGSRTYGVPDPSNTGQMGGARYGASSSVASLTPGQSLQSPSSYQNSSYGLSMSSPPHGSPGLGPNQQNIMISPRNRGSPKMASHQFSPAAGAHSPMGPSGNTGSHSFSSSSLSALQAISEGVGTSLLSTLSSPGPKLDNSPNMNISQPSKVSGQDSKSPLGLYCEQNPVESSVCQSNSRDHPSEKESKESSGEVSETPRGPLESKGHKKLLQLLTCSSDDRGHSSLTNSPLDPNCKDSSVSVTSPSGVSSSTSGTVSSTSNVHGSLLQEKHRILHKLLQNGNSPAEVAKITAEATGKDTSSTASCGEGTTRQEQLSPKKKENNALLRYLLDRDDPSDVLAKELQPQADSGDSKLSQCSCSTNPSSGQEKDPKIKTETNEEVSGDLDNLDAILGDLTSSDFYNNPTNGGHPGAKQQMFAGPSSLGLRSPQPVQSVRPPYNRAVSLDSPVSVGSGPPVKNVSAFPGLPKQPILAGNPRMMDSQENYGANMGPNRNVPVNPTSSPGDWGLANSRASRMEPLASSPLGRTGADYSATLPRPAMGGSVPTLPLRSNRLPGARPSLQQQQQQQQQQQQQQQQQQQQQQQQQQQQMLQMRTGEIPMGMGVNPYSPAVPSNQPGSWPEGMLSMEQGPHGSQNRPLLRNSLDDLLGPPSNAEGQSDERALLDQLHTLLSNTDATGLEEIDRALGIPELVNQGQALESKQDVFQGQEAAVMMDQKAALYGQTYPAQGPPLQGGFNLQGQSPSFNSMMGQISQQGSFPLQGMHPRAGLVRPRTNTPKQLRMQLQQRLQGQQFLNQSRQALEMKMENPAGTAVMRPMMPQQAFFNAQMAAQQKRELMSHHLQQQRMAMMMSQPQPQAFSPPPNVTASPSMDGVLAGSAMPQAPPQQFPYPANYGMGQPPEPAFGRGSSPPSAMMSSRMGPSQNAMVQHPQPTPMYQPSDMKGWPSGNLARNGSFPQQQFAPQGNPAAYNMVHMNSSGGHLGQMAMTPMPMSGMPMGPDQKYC
# MT1-MMP act inh: blockers of MT1-MMP proenzyme processing, primary screen, HT1080 RFP-PRO-GFP cells, GFP/RFP fluorescence; GFP/RFP ratio change, % at 20 µM; 0.061% of 360,000 active; GFP/RFP ratio fluorescence, overnight; percent of plate control window, DMSO zero; Matrix metalloproteinase-14 (Homo sapiens), P50281;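 active = GFP/RFP ratio change of at least 30% with cell ATP level not reduced by more than half and red fluorescence within 50% of control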
#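 Test system: HT1080 RFP-PRO-GFP cells; Benchmarks: DMSO and RFP-L50D-GFP cell wells; Timing: cells overnight before dosing, compound overnight, 37 °C, 5% CO2; Compound: one 20 µM compound dose with 1% DMSO; Read-out: GFP/RFP fluorescence ratio.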
# MsrA inhibitor: bovine MsrA enzyme inhibitors, primary screen, biochemical, absorbance, HTS; 0.75% of 360,000 active; purified bovine MsrA, absorbance read-out; AID 651718, 2012; Methionine sulfoxide reductase A (Bos taurus); inhibition, % at 15.5 µM; in the data active = inhibition above about 4.5%;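 also: 0% = vehicle wells with enzyme and 100% = reference inhibitor wells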
# SKN-1 block: suppressors of acrylamide-induced Pgst-4::GFP reporter in worms, primary screen, SKN-1 inhibitor project, whole organism, uHTS, GFP/RFP fluorescence ratio, strain VP596. C. elegans VP596 Pgst-4::GFP/RFP ratio, 24 h. inhibition, % at 21.8 µM. 0.49% of 360,000 active. AID 624304, 2012;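 active = interference check ratio from 0.5 to 1.5 plus GFP to RFP signal ratio inhibition reaching or exceeding a fixed threshold, cut at about 30% in these data, passing the limit was not always enough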
# bovine MsrA act: bovine MsrA enzyme activators, primary screen, biochemical, absorbance, HTS. Methionine sulfoxide reductase A (Bos taurus). purified bovine MsrA, absorbance read-out. activation, % at 10.6 µM. 0.3% of 360,000 active; in the data active = activation above about 7.5%;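 also: 0% = vehicle and 100% = reference activator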
# * = called active by the depositor; . = no result shown. Hits are enriched below; roughly 1.6% of the tested compounds scored in any of these assays.
SMILES,pCIP destab,MT1-MMP act inh,MsrA inhibitor,SKN-1 block,bovine MsrA act
C=CCNc1cccc2c1S(=O)(=O)N[C@@H](Cc1ccccc1)CO2,.,.,0.6,.,.
CC(=O)c1c(OCC(=O)O)ccc2c(C)cc(=O)oc12,3.6,4.3,0.9,-2.3,-4.3
CC1(C)OC(=O)C(=NNc2ccccc2)C(=O)O1,4.9,0.8,4.0,4.1,-7.5
CCCC(=O)OC[C@H]1CN(C2CCCC2)S(=O)(=O)c2c(Oc3ccc(F)cc3OC)cccc2O1,.,.,0.0,.,.
COc1ccc(-c2ccc(/C=C3/C(=N)N4C(C)=CSC4=NC3=O)o2)c([N+](=O)[O-])c1,1.0,16.4,-0.2,43.1*,-1.3
Nc1ccccc1SC(CC(=O)c1ccccc1)c1cccc([N+](=O)[O-])c1 (stereo not drawn),.,-4.7,0.9,-1.4,8.1*
CN1/C(=C\C(=O)CSc2nnc(NCc3ccccc3)s2)C(C)(C)c2ccccc21,-4.1,7.2,-0.1,45.5*,0.7
CC(=O)Nc1ccc2c(c1Br)Cc1ccccc1-2,.,2.9,-0.7,44.0*,-3.7
c1ccn2cc(-c3ccc4c(c3)OCCO4)nc2c1,-8.8,4.9,0.1,37.7*,-4.8
CN(C(=O)CSCC(=O)Nc1ccc(Cl)cc1)C1CCCCC1,.,4.8,-0.6,37.5*,-1.5
CCOC(=O)CSc1cc(C)c(C#N)c2nc3ccccc3n12,1.2,-8.8,-0.8,24.5,-3.2
CCN(CC)c1ccc(/C=N/O)cc1,-10.5,-4.6,3.5,-3.0,-5.3
Cc1ccc(NC(=O)CSCc2cc(=O)n3ccsc3n2)cc1,1.8,-5.4,.,33.8*,-6.4
Cc1cccc(C2=CC(=O)CC(C)(C)C2=O)c1,.,.,-0.1,.,.
Cc1ccc(S(=O)(=O)N2CCCN(S(=O)(=O)c3ccc(C)cc3)CC2)cc1,-10.4,-2.2,-0.6,-1.9,-4.0
O=C(Nc1ccccc1F)C1CCCC1,.,3.8,0.1,41.3*,-3.1
CCOC(=O)Nc1cccc2c1-c1ccc([N+](=O)[O-])cc1C2=O,.,-4.0,1.7,40.2*,-8.6
Cc1ccc(-n2c(SCC(=O)O)nc3c(sc(=S)n3-c3ccc(C)c(C)c3)c2=O)cc1,-3.9,6.1,3.0,7.0,-3.0
CC1CCN(C(C)C(=O)Nc2ccccc2-c2ccccc2)CC1 (stereo not drawn),-2.9,-5.4,1.0,43.6*,-0.6
COc1cccc(N2CC(O)=C(c3ccccc3)C2=N)c1,-6.6,1.2,0.1,35.2*,-1.8
Clc1ccc2oc(-c3ccccn3)nc2c1,-16.0,-18.5,0.9,38.8*,-3.2
O=C(NCC1CCN(C(=O)C(=O)c2cc3ccccc3o2)CC1)c1ccc2c(c1)OCC2,.,.,1.3,.,.
Cc1ccc2nc(-c3ccc4c(c3)OCCO4)cn2c1,-3.5,2.7,0.4,-7.3,-3.0
O=C(NC1CS(=O)(=O)CC1NCc1ccccc1)c1ccccc1 (stereo not drawn),3.5,-7.3,0.1,36.5*,-3.6
c1ccc(Nc2nc(-c3cccs3)cs2)nc1,8.7,-4.1,-0.1,71.7*,-3.0
SMILES,pCIP destab,MT1-MMP act inh,MsrA inhibitor,SKN-1 block,bovine MsrA act
COc1ccc(NC(=O)/C(=C/c2cccs2)NC(=O)c2ccco2)cc1,7.4,-2.2,2.2,-4.9,-8.8
O=C1c2ccccc2C2Cc3nnccc3CN12 (stereo not drawn),.,.,0.9,.,.
O=C(c1cccnc1)C1Cc2ccccc2C1=O (stereo not drawn),-7.3,0.8,3.6,36.4*,-0.6
Cc1cc2c(c(=O)o1)[C@@]1(C(=O)N(C)c3ccccc31)C1=C(CCC1=O)O2,.,.,0.8,.,.
Oc1ccc(/C=N/n2c(-c3ccccc3)n[nH]c2=S)cc1Br,1.5,-3.3,4.6*,16.2,0.7
Cc1c(CC(=O)NC(C)C)c(=O)oc2cc3c(cc12)CCC(C)(C)O3,2.6,0.7,2.8,9.5,-3.5
Cc1nnc(SCCn2c(N3CC(C)CC(C)C3)nc3c2c(=O)n(C)c(=O)n3C)s1 (stereo not drawn),-11.4,-2.4,1.3,41.2*,-2.2
NS(=O)(=O)c1ccc(N/N=C/c2cn(-c3ccccc3)nc2-c2cccs2)c([N+](=O)[O-])c1,-18.4,24.5,1.7,13.5,-8.9
Cc1ccsc1/C=C(\CC(=O)O)c1nc2ccccc2o1,-9.1,-4.4,4.6*,-0.4,-8.0
c1csc(-c2nc(-c3ccc(-c4ccon4)s3)no2)c1,-9.0,3.8,0.0,46.5*,-2.3
O=C(C1=C(O)C(=O)N(CCCn2ccnc2)C1c1ccccc1)c1ccco1 (stereo not drawn),3.6,-2.3,.,-11.0,-8.1
CC1COCC(C)N1C(=O)c1cccnc1 (stereo not drawn),.,-2.0,-0.4,1.2,-2.5
COCCCNC(=O)CCn1c(=O)c2ccccc2n(CC(=O)NCCC2=CCCCC2)c1=O,4.7,-5.3,0.9,7.0,-2.0
CC(Nc1cc(N2CCN(C(=O)C(C)(C)C)CC2)ccc1[N+](=O)[O-])c1ccccc1 (stereo not drawn),-9.0,-1.1,10.7*,14.0,-2.3
CN1CCN(C(=O)Nc2cccc(-c3ccccc3)c2)CC1,-5.1,3.7,4.6*,-0.6,-4.5
FC(F)(F)c1cc(-c2ccccc2)nc(NC2CCCC2)n1,-6.7,-10.7,0.0,36.7*,-5.7
COc1ccc(-c2ccc3c(n2)CCCN3S(=O)(=O)c2ccc(C#N)cc2)cc1,.,.,0.3,.,.
COC(=O)[C@]12C[C@H](CC(=O)N3CCCC3)C(=O)N(Cc3ccccc3)C1=C[C@H](C1CCCC1)O[C@@H]2C,.,.,-0.3,.,.
Cc1cccc(C)c1NC(=O)N1CCC(n2cnc3ccccc32)CC1,3.6,0.5,-1.3,-4.6,-2.8
COCCNC(=O)C(c1ccc(C)o1)N(Cc1ccc(OC)cc1)C(=O)Cn1nnc2ccccc21 (stereo not drawn),4.4,-2.4,-0.8,35.2*,-1.0
CCN(CC)C(=O)c1ccc2nc(-c3ccccc3)c(-c3ccccc3)nc2c1,-9.1,-4.2,1.2,7.8,-3.1
Cc1ccc2cc3cc(C(=O)NCCCN4CCCC4=O)oc3nc2c1,-5.2,0.6,4.6*,9.7,-4.9
CCN(CC)CC(C)(C)C(=O)/C=C/c1ccc(/C=C/C(=O)C(C)(C)CN(CC)CC)cc1,.,-20.8,11.9*,25.9,2.3
CCOC(=O)c1c(C)cc(C)n2c1nc1ccccc12,4.2,10.5,1.5,39.6*,-4.7
Brc1ccc(CN2CCCc3nc(-c4ccccc4)ccc32)cc1,.,.,0.9,.,.
NC(=O)Cc1nc(-c2ccc(F)cc2)cs1,6.9,-1.8,0.5,-20.1,-0.8
O=c1c(-c2ccc(Br)cc2)coc2c(CN3CCOCC3)c(O)ccc12,-12.8,1.0,1.0,35.2*,-0.8
C=CCNc1nc(NCCOC)c2sc(-c3ccccc3)cc2n1,.,9.8,0.8,19.9,-2.9
Clc1cc(NCc2cccs2)ccc1N1CCOCC1,-14.1,1.3,0.4,38.6*,-1.0

# Screening results deposited in PubChem BioAssay by several laboratories.
